# Assay results from ChEMBL document CHEMBL3621175, “Second generation 2-aminoimidazole based advanced glycation end product inhibitors and breakers” (Bioorg Med Chem Lett, 2015).
# The source made the active and inactive calls. No cut-off for these calls is given here.
# Columns and labels:
# [1] = Inhibition of advanced glycation end product formation assessed as protection of reactive primary amines by measuring increase in primary amine level at 100 uM incubated for 7 days using BSA and glycolaldehyde by TNBSA assay; format: physicochemical; settings: 168 h
# Method in brief: (§1)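 BSA was modified with glycolaldehyde in the presence of 2-AIs. Total primary amines were quantified by TNBSA, independent of fluorescence. Protection appears as preserved free amines relative to GO-modified BSA, with basal free-amine level of BSA before GO/2-AI treatment as reference. DMSO and PBS served as vehicle controls, with aminoguanidine as comparator.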
# [2] = Induction of breaking of pre-formed carboxymethyl lysine-enriched advanced glycation end product formation using BSA and glyoxylic acid assessed as increase in primary amine content at 400 uM after 24 hrs by TNBSA assay relative to pre-formed CML-enriched AGE
# Method in brief: (§2)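 CML-enriched AGE-BSA was pre-formed from 50 mg/mL BSA and 25 mM glyoxylic acid with sodium cyanoborohydride over 48 h, then purified by dialysis. The glycated protein was exposed to 2-AIs for 24 h. Free primary amines were quantified by TNBSA and compared with untreated CML-BSA. DMSO and PBS served as vehicle controls, with aminoguanidine as reference.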
# [3] = Inhibition of advanced glycation end product formation assessed as protection of reactive primary amines by measuring increase in primary amine level at 100 uM incubated for 7 days using BSA and glycolaldehyde by TNBSA assay relative to control BSA; format: physicochemical; set-up: scale not given: the % may be the effect or the level left; settings: 168 h; method in brief: as §1
# [4] = Induction of breaking of pre-formed carboxymethyl lysine-enriched advanced glycation end product formation using BSA and glyoxylic acid assessed as increase in primary amine content at 400 uM after 24 hrs by TNBSA assay relative to 4,4'-(butane-1,4-diyl)bis(1H-imidazol-2-amine) dihydrochloride
# [5] = Induction of breaking of pre-formed carboxymethyl lysine-enriched advanced glycation end product formation using BSA and glyoxylic acid assessed as increase in primary amine content at 400 uM after 24 hrs by TNBSA assay relative to BSA alone; method in brief: as §2
# [6] = Inhibition of advanced glycation end product formation using BSA and glycolaldehyde at 400 uM by standard fluorescence based assay; format: physicochemical
# [7] = Induction of breaking of pre-formed advanced glycation end product formation using BSA assessed as restoration of glycated -BSA primary amine content after 24 hrs by TNBSA assay
# [8] = Inhibition of advanced glycation end product formation using BSA and glycolaldehyde at 40 uM by standard fluorescence based assay; format: physicochemical
# [9] = Inhibition of advanced glycation end product formation assessed as protection of reactive primary amines by measuring primary amine reduction using BSA and glycolaldehyde by TNBSA assay; format: physicochemical; set-up: scale not given: the % may be the effect or the level left; method in brief: as §1
Compound,inhibition (INH) [1],Activity [2],Activity [4],Activity [5],other results
N=C(N)NCCCc1c[nH]c(N)n1,Active,–,–,–,–
NCCCCc1c[nH]c(N)n1,Active,97.9%,64.5%,52.5%,Activity [3]: 44.6%
Nc1nc(Cc2c[nH]cn2)c[nH]1,Active,–,–,–,–
Nc1nc(Cc2c[nH]c3ccccc23)c[nH]1,Active,–,–,–,–
Nc1nc(CCCCc2c[nH]c(N)n2)c[nH]1,Active,–,–,–,inhibition (INH) [6]: 44.6%; Activity [7]: 78.9%; inhibition (INH) [8]: 5.6%; Activity [9]: 3.6%
Nc1nc(Cc2ccc(O)cc2)c[nH]1,Active,–,–,–,–
N=C(N)NN,–,inactive,inactive,inactive,–
NCCCc1c[nH]c(N)n1,Active,110%,79.4%,67.5%,–
